# An excerpt weighted towards active compounds, which were near 3.1% of everything screened.
# DENV2 CPE – inhibitors of DENV2 cytopathic effect, primary screen, cell-based, plate reader, single concentration. CPE inhibition, % at 9.99 µM. 350,000 tested, 1.7% active. DENV2-infected cells, cytopathic effect rescue; in the data active = CPE inhibition above about 20%, passing the limit was not always enough; inconclusive = no clear call, values can overlap the other calls; tested in BHK-21 cells
# miR-122 sensor – miR-122 Renilla sensor signal increase in Huh7, primary screen, miR-122 inhibitor project, cell-based, single point, plate reader. Huh7 miR-122 Renilla luciferase sensor, 48 h; neutral wells = 0, positive control = 100. 340,000 tested, 0.3% active. activation (reporter increase), % at 12.5 µM;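 active = mean replicate activation score at least 90 and every replicate individually at or above 90; inconclusive = only one of the two criteria met; inactive = neither criterion met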;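 also: higher luciferase means less miR-122 activity so hits act as miR-122 inhibitors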
# Ecoli rRNA inh – reduced GFP signal of wild-type E. coli, primary screen, bacterial rRNA inhibitor project, GFP/RFP fluorescence, OD600, single point; E. coli WT GFP vs humanized-ribosome RFP mutants, 24 h; stronger effect = lower value; DMSO median 0, no signal -100; GFP signal change (wild-type ribosome), % (no concentration beside the values); 350,000 tested, 1.6% active;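 active = significant combined selectivity score with lowered wild-type GFP, culture density cut under 30%, mutant RFP and density less affected; inactive = any of these conditions unmet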
# E-sel inducer – E-selectin induction in HUVECs, primary screen, imaging, HUVEC, immunofluorescence imaging, single point | P16581 | normalized: neutral wells 0, TNF-alpha wells 100 | activation, % at 7.58 µM | 260,000 tested, 0.37% active | AID 686992, 2013;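 active = mean E-selectin-positive cell signal at least 10% of the positive control, reached in at least 60% of replicates, without over 20% cell loss; inconclusive = no rule given, readout overlaps actives, possibly toxicity-flagged; inactive = the rest, including those meeting only one limit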
# Target sequence (P16581 whole entry, looked up): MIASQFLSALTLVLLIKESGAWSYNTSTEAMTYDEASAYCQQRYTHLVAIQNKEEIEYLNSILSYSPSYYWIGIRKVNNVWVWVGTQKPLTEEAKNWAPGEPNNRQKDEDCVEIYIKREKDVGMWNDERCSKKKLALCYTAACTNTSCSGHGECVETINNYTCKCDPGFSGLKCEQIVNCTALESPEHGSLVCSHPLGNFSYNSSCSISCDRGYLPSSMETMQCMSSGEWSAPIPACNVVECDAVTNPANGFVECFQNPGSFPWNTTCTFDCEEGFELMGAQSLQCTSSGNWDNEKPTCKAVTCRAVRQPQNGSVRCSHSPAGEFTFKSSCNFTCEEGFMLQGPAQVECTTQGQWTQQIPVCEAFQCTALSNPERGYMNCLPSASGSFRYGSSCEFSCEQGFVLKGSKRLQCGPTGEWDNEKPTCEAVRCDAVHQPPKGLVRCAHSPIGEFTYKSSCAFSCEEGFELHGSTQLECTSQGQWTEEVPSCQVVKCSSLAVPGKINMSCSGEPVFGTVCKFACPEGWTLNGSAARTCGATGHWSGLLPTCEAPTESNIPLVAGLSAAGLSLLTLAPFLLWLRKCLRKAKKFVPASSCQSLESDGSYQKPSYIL
#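 assay system = HUVEC, human umbilical vein endothelial cells | input = 3,000 HUVEC seeded per well | medium = EGM-2 growth medium on 0.1% gelatin-coated wells | dosing = one compound dose added by pin transfer | signal = immunofluorescence imaging | read-out basis = % PE-positive cells | control set = TNF-alpha, DMSO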
# Cneo AK release – Cryptococcus neoformans cell lysis inducers, primary screen, AK release luminescence, single concentration. C. neoformans lysis, adenylate kinase release luminescence, 4 h; normalised: neutral wells 0, clomiphene wells 100. AID 651654, 2012. 360,000 tested, 0.2% active. lysis activity, % at 15 µM;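 active = mean lysis activity across replicates of at least 80%, whatever share of replicates individually reach that level; inactive = mean lysis activity below 80%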
#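 Assay system: C. neoformans cells. Amount: yeast cell density of 5 × 10^6 cells/mL. Technique: AK luminescence. Buffer or medium: YPD. Times: static 4 h at 37 °C with compound, 1 h detection. Dosing: single-point compound dose. Read-out: lysis from increased AK signal.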
# A number is an active result; . = inactive; ? = inconclusive; / = no result given; ! = not active in a repeat.
SMILES,DENV2 CPE,miR-122 sensor,Ecoli rRNA inh,E-sel inducer,Cneo AK release
O=C(Nc1c(-c2ccccc2)[nH][nH]c1=O)c1ccc(-c2ccccc2)cc1,.,/,-14.2,.,/
Cc1ccc(S(=O)(=O)N[C@@H]2CC[C@H](CCNC(=O)c3ccccc3F)O[C@H]2CO)cc1,.,.,.,.,.
CC=Cc1ccc2n(c1=O)C[C@H]1[C@H](CO)[C@@H](C(=O)NCC(F)(F)F)[C@@H]2N1C(=O)C1CC1 (mixture of isomers),59.2,.,.,.,.
Cc1noc(C)c1S(=O)(=O)Nc1ccc2c(c1)C(=O)N([C@@H](C)CO)C[C@@H](C)[C@@H](CN(C)C(=O)Nc1ccccc1)OCCCC[C@H](C)O2,.,.,.,.,.
CC(C)(C)CC(=O)NC(=S)NCCc1ccccc1,.,.,.,/,100
O=C(C[C@H]1CC[C@@H]2[C@H](COC[C@@H](O)CN2Cc2ccc(F)cc2)O1)N1CCc2ccccc2C1,.,.,.,.,.
C[C@H]1CN([C@@H](C)CO)C(=O)c2cc(NC(=O)NC3CCCCC3)ccc2O[C@H]1CN(C)C(=O)Nc1ccccc1,.,.,.,.,.
CC1CCCCN1C(=O)COC(=O)C1CCN(S(=O)(=O)c2ccc(Cl)c(C(F)(F)F)c2)CC1 (stereo not drawn),27.5,.,.,.,.
CC(=O)Nc1ccc(/C=N/Nc2nc3ccccc3[nH]2)cc1,.,/,-21,/,/
CC(=O)Nc1ccc(Nc2nc(-c3sc(NC(C)=O)nc3C)cs2)cc1,.,.,.,.,.
CN(C)C(=O)C[C@@H]1CC[C@@H]2[C@H](COc3ccc(NC(=O)C4CCC4)cc3C(=O)N2C)O1,.,/,.,.,/
Cc1ccccc1-c1cnc(C(O)c2ccc(F)c(F)c2)[nH]1 (stereo not drawn),.,93,.,.,.
COc1cccc(NC(=O)N(C)C[C@@H]2Oc3cc(C#Cc4ccc(F)cc4)ccc3S(=O)(=O)N([C@H](C)CO)C[C@@H]2C)c1,.,.,.,.,.
O=C(C[C@@H]1CC[C@H]2[C@@H](COC[C@H](O)CN2Cc2ccc(Oc3ccccc3)cc2)O1)Nc1nccs1,.,.,.,.,88.1
C[C@@H]1CN([C@@H](C)CO)C(=O)c2cc(NC(=O)Nc3ccc4c(c3)OCO4)ccc2O[C@@H]1CN(C)Cc1ccc2c(c1)OCO2,42,.,.,.,.
O=C([C@H]1[C@H](CO)[C@H]2Cn3c(cccc3=O)[C@@H]1N2CC1CCCCC1)N1CCOCC1,63,/,.,.,.
Cc1ccccc1C(=O)Nc1nnc(-c2ccncc2)o1,.,/,-33,.,/
Cn1cnc(S(=O)(=O)N[C@@H]2CC[C@H](CC(=O)Nc3ccccc3)O[C@@H]2CO)c1,.,/,.,.,.
COc1cc(NS(=O)(=O)c2cc3c(cc2C)NC(=O)CO3)cc(OC)c1,.,101,.,.,.
COC(=O)[C@@]12CCCN1[C@H](c1ccc(-c3cccc(Cl)c3)cc1)[C@H]1C(=O)N(C)C(=O)[C@H]12,.,.,.,.,.
CCc1ccc(/C=N/NC(=O)c2cc(-c3cccc([N+](=O)[O-])c3)n[nH]2)cc1,.,.,-19,/,.
C=CCN(C(=O)c1csnn1)C(C(=O)NC1CCCC1)c1ccc(Cl)cc1 (stereo not drawn),.,/,.,/,.
CC=Cc1ccc2n(c1=O)C[C@H]1[C@H](CO)[C@@H](C(=O)NCC3CC3)[C@@H]2N1S(=O)(=O)c1cn(C)cn1 (mixture of isomers),?,.,.,.,.
O=C(NC1CCCC1)c1cc(-c2ccccc2O)on1,.,.,.,47,.
COCCOC(=O)N1C(=O)[C@@]2(c3cc(C#CC4(O)CCCCCC4)ccc31)[C@H](c1ccc(OCCO)cc1)N1[C@H](c3ccccc3)[C@H](c3ccccc3)OC(=O)[C@H]1[C@@H]2C(=O)N1CCN(c2ncccn2)CC1,.,/,/,/,.
SMILES,DENV2 CPE,miR-122 sensor,Ecoli rRNA inh,E-sel inducer,Cneo AK release
CCOC(=O)C(=CNc1cccc(N)n1)C(=O)OCC,/,.,/,/,.
O=[N+]([O-])c1ccc(N2CCCC2)cc1N1CCCC1,/,.,/,/,.
CNC[C@H]1OCCCC[C@@H](C)Oc2ccc(NC(=O)Nc3ccccc3)cc2C(=O)N([C@H](C)CO)C[C@H]1C,.,.,.,/,.
C[C@H](CO)N1C[C@H](C)[C@@H](CN(C)Cc2ccc(Cl)c(Cl)c2)OCCCC[C@H](C)Oc2ccc(N(C)C)cc2C1=O,30,/,.,.,/
COc1cccc(Nc2nc(NCCO)nc(N3CCCC3)n2)c1,?,/,-25,.,.
CO[C@@H]1CN(C)C(=O)c2cc(NS(C)(=O)=O)ccc2OC[C@@H](C)N(C(=O)CN(C)C)C[C@@H]1C,21,.,.,.,.
COC(=O)c1sccc1NC(=S)N(C)C1CCCCC1,.,.,-26,.,/
COc1ccc(C#Cc2ccc3c(c2)O[C@H](CN(C)C(C)=O)[C@@H](C)CN([C@@H](C)CO)S3(=O)=O)cc1,?,.,.,.,98
CCCNC(=O)N1C[C@H](O)COC[C@H]2O[C@@H](CC(=O)OC)CC[C@@H]21,.,.,.,.,.
CCN(CC(=O)NC(C)(C)C)Cc1nc2c(Br)cc(Br)cc2c(=O)[nH]1,.,/,-29,/,/
CC(=O)NC(c1cccc(F)c1)c1nc(-c2ccc(N(C)C)cc2)cs1 (stereo not drawn),26,.,.,.,.
C[C@H]1CN([C@@H](C)CO)C(=O)c2cc(N(C)C)ccc2O[C@@H]1CN(C)C(=O)Nc1ccc(C(F)(F)F)cc1,.,.,.,.,.
C[C@@H]1CN([C@@H](C)CO)C(=O)c2cc(-c3cccnc3)cnc2O[C@@H]1CN(C)C(=O)Nc1ccc2c(c1)OCO2,.,.,.,.,.
O=C(CSc1nnc(-c2ccncc2)n1Cc1ccco1)Nc1ccccc1Cl,/,.,/,/,/
COc1ccc2c3c(n(C)c2c1)[C@H](CO)N(C(=O)c1ccccn1)CC31CCN(C)CC1,/,/,.,/,/
CCCNC(=O)C[C@@H]1CC[C@H]2[C@@H](COc3ccc(NC(=O)Cc4ccccc4)cc3C(=O)N2C)O1,.,.,.,.,.
O=C(Nc1ccc2c(c1)[C@@H]1C[C@H](CC(=O)N3CCCCC3)O[C@@H](CO)[C@@H]1O2)C1CCC1,.,.,.,.,.
COc1ccccc1CNC(=O)C[C@H]1C[C@@H]2c3cc(NC(=O)C4CCOCC4)ccc3O[C@@H]2[C@@H](CO)O1,.,.,.,.,.

# Screening results deposited in PubChem by Broad Institute.
